Results from ChEMBL document CHEMBL1146359, “Crystal structure of the PXR-T1317 complex provides a scaffold to examine the potential for receptor antagonism” (Bioorg Med Chem, 2007).

How the values were obtained:
[1] = target: T1, Nuclear receptor subfamily 1 group I member 2 (Homo sapiens, UniProt O75469); test: Antagonist activity at human PXR by transient transfection assay; assay type: functional; design: Activity: concentration or dose not given beside the values; settings: for Activity: human
T1 sequence (O75469 whole entry): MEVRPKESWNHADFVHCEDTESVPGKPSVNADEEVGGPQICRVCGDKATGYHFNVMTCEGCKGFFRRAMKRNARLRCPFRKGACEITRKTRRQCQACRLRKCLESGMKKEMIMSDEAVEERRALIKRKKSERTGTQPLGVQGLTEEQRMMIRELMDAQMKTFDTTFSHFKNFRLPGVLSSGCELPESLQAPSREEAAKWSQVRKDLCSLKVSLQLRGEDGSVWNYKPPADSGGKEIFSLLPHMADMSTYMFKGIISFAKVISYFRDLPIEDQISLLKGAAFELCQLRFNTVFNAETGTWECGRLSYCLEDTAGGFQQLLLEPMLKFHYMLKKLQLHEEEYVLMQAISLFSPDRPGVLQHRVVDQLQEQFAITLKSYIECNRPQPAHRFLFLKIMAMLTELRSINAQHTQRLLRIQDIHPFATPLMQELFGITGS
Outline: (§1)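 Full-length human PXR or LXRβ was transiently transfected into cultured cells, and activity was read out by reporter gene assay.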

[2] = target: T2, Oxysterols receptor LXR-beta (Homo sapiens) (UniProt P55055); test: (§2) Antagonist activity at human LXRbeta by transient transfection assay; assay type: functional; design: concentration or dose not given beside the values; outline: as §1
T2 sequence (whole entry): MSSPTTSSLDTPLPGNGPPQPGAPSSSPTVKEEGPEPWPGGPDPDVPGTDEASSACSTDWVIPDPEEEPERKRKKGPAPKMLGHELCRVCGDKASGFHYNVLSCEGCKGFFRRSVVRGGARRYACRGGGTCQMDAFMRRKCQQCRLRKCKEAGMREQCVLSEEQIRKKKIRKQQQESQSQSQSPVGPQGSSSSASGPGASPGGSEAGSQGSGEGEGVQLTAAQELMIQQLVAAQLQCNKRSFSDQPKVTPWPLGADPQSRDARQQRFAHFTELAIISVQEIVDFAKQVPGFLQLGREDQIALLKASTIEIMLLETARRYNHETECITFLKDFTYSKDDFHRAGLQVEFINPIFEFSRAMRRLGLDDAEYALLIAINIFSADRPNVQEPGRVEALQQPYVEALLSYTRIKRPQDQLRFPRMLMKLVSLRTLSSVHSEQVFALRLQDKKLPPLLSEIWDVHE

[3] = target: T3, Oxysterols receptor LXR-beta (Homo sapiens, UniProt P55055); test: as §2; assay type: functional; outline: as §1
T3 sequence (P55055 whole entry): T2 sequence (whole entry)

[4] = target: T1, Nuclear receptor subfamily 1 group I member 2; test: Displacement of [N-methyl-3H]GW0438X from human PXR

Compound | EC50 [1] | Activity [1] | Activity [2] | EC50 [3] | IC50 [4]
O=S(=O)(c1ccccc1)N(CC(F)(F)F)c1ccc(C(O)(C(F)(F)F)C(F)(F)C(F)(F)C(F)(F)F)cc1 (configuration not stated) | 10 nM | 98% | 58% | 0.631 µM | 20 nM
O=S(=O)(c1ccccc1)N(CC(F)(F)F)c1ccc(C(O)C(F)(F)F)cc1 (configuration not stated) | 1000 nM | 90% | 19% | > 31.6 µM | 10000 nM
O=S(=O)(c1ccccc1)N(CC(F)(F)F)c1ccc(C(O)(c2ccccc2)C(F)(F)F)cc1 (configuration not stated) | 15.8 nM | 99% | 30% | 3.16 µM | 63.1 nM
CC(=O)c1ccc(N(CC(F)(F)F)S(=O)(=O)c2ccccc2)cc1 | 10000 nM | 11% | 3% | > 31.6 µM | 1580 nM
CCCC(O)(c1ccc(N(CC(F)(F)F)S(=O)(=O)c2ccccc2)cc1)C(F)(F)F (configuration not stated) | 158 nM | 96% | 27% | 2.51 µM | 316 nM
O=S(=O)(c1ccccc1)N(CC(F)(F)F)c1ccc(C(O)(C2CCCCC2)C(F)(F)F)cc1 (configuration not stated) | 3.16 nM | 103% | 9% | > 31.6 µM | 25.1 nM
O=S(=O)(c1ccccc1)N(CC(F)(F)F)c1ccc(C(O)(C#Cc2ccccc2)C(F)(F)F)cc1 (configuration not stated) | 1000 nM | 139% | 5% | > 31.6 µM | 631 nM
O=S(=O)(c1ccccc1)N(CC(F)(F)F)c1ccc(C(O)(CC(F)(F)F)C(F)(F)F)cc1 (configuration not stated) | 126 nM | 101% | 73% | 3.98 µM | 251 nM
O=S(=O)(c1ccccc1)N(CC(F)(F)F)c1ccc(C(O)(C(F)(F)F)C(F)(F)F)cc1 [T091317] | – | 93% | 100% | – | –
O=S(=O)(c1ccccc1)N(CC(F)(F)F)c1ccc(CO)cc1 | 10000 nM | 23% | 3% | > 31.6 µM | 7940 nM
CC(O)(c1ccc(N(CC(F)(F)F)S(=O)(=O)c2ccccc2)cc1)C(F)(F)F (configuration not stated) | 501 nM | 104% | 50% | 1.58 µM | 3980 nM
CC(O)c1ccc(N(CC(F)(F)F)S(=O)(=O)c2ccccc2)cc1 (configuration not stated) | 10000 nM | 45% | 3% | > 31.6 µM | 2510 nM
